Tn7 DDE FP: DD(E)-Tn7 binding inhibition, primary FP screen; P02675; FP displacement of FITC-Tn7 peptide from fibrin DD(E); 0% = median of compound wells per plate; inhibition, % at 8.3 µM; 370,000 compounds, 0.13% hits;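 active = inhibition above the mean of compounds falling within the control limits plus 3 SD of them, cut at about 14% in these data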;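 note: 0% = plate median of compound wells and 100% = 10 µM Aha-Tn7 peptide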
Target sequence (P02675 whole entry, looked up): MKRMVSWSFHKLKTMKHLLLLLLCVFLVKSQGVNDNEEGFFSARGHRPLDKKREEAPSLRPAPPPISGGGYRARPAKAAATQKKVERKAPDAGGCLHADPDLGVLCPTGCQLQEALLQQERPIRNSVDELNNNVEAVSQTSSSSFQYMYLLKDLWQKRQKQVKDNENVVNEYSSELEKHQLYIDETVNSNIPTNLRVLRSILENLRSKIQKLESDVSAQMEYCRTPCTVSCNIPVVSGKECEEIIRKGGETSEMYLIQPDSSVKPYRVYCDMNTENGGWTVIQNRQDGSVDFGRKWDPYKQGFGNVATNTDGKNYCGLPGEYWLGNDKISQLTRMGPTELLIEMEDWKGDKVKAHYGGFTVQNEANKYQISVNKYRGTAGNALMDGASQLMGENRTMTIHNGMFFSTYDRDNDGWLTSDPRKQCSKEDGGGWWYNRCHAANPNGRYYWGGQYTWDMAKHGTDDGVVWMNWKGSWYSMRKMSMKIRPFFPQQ
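Assay system: Fibrin-DD(E) protein isolated from polymerized human fibrin clots; read-out basis: percent inhibition; medium: Tris/NaCl/CaCl2 buffer, pH 7.8; signal: FP measurement; incubation: 10 min plus 3 h, room temperature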
HTRA1 inhibitor: HTRA1 (human) protease inhibition. Q92743. recombinant HTRA1, FP-rhodamine activity-based probe, fluorescence polarization. inhibition, % at 5.96 µM. 340,000 compounds, 0.5% hits. AID 504803; in the data active = inhibition above about 36%;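 note: 0% = enzyme with DMSO and 100% = wells lacking enzyme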
SIAE inh: human SIAE inhibition, primary screen | SIAE FP-Rh probe binding, fluorescence polarization | inhibition, % at 9.66 µM | 370,000 compounds, 0.69% hits | AID 1053197;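 active = inhibition above a cutoff: mean of compounds within the control limits plus 3 SD of those, cut at about 17% in these data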;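 note: 0% = plate median of compound wells and 100% = probe without SIAE protein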
TCR-CD3 inh: human TCR-CD3 binding inhibition | 360,000 compounds, 0.37% hits | AID 651800 | TAMRA-labeled TCR probe fluorescence, biochemical | inhibition, % at 9.4 µM; in the data active = inhibition above about 19%;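 note: recombinant mutant TCR 2C K166C tagged with TAMRA read by polarization; 0% = receptor in buffer alone and 100% = receptor with positive control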
DDE Tn6 FP inh: disrupts Tn6 cyclic peptide binding to fibrin D-Dimer-E complex. P02675. Fibrin DD(E) TRITC-Tn6 fluorescence polarization displacement. inhibition, % at 8.3 µM. 370,000 compounds, 0.21% hits;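 active = inhibition above a per-campaign cutoff: mean of compounds within control limits plus 3 SD, cut at about 15% in these data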;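 note: 0% = median of all compound wells on the plate and 100% = blocking peptide control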
ABHD4 inh: ABHD4 (mouse) inhibition, primary FP screen; purified mABHD4, FP-Rh probe fluorescence polarization; 370,000 compounds, 0.54% hits; Q8VD66; inhibition, % at 8.92 µM; AID 720543;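 active = inhibition exceeding the mean over every tested compound plus 3 SD, cut at about 30% in these data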;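 note: 0% = plate median of compound wells and 100% = S159A mutant with DMSO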
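Test system: mABHD4 protein | Buffer or medium: HEPES pH 7.0 buffer, 150 mM NaCl, 0.01% Pluronic F-127 | Probe or stimulus: FP-Rh fluorescent activity-based probe, added after compound pre-incubation | Timing: Pre-incubation 45 min, probe exposure 60 min, at 25 °C | Technique: Fluorescence polarization, excitation 525 nm, emission 598 nm, BODIPY TMR filters | Repeats: Single well per compound (singlicate)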
DDE Tn6 FP ctr: counter-screen hit for Tn6 peptide-fibrin DD(E) binding disruption | AID 720621 | shares compounds with DDE Tn6 FP inh | TRITC-Tn6 fluorescence polarization displacement; 0% = median of compound wells, not DMSO | inhibition, % at 8.3 µM | 680 compounds, 2% hits;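 active = inhibition above the mean of test compounds lying between the control limits plus 3 SD of those, cut at about 14% in these data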;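 note: 0% = median of compound wells and 100% = wells with Aha-Tn7 blocking peptide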
Tn6 DDE conf: confirmation of inhibitors of Tn6 binding to human fibrin DD(E) | shares compounds with DDE Tn6 FP inh | FP displacement of TRITC-Tn6 peptide from DD(E); 0% = per-plate median of test wells | inhibition, % at 8.3 µM | 680 compounds, 10% hits;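 active = inhibition above the mean of compounds lying within the control limits plus 3 SD, cut at about 16% in these data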;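 note: 100% = high control wells holding a competing inhibitor peptide at 10 µM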
Active calls of the source: *; nt = no result given. Hits are enriched below; roughly 1.8% of the tested compounds scored in any of these assays.

SMILES	Tn7 DDE FP	HTRA1 inhibitor	SIAE inh	TCR-CD3 inh	DDE Tn6 FP inh	ABHD4 inh	DDE Tn6 FP ctr	Tn6 DDE conf
COc1ccc2c(c1)CN1C(=O)N(C3CCCC3)S(=O)(=O)CC21 (configuration not stated)	2	nt	-8	nt	8	6	nt	nt
O=C(Nc1ccc(S(=O)(=O)Nc2ncccn2)cc1)C1CC(=O)N(c2ccc(Cl)cc2)C1 (configuration not stated)	5	-1	-8	4	17*	4	-1	-4
CCn1c(C)c(C2=CCN(S(=O)(=O)c3ccc(C)cc3)CC2)c2ccccc21	3	-75	-78	-31	25*	-93	4	8
Cc1ccc2[nH]c(=O)c(-c3noc(C(C)C)n3)cc2c1	-2	1	0	3	17*	5	-1	-5
CCOc1ccc(CCN2C(=S)N([C@@H](Cc3ccc(O)cc3)CN3CCC[C@@H]3CN3C(=S)NC[C@@H]3CC(C)C)C[C@@H]2Cc2ccc(O)cc2)cc1	0	nt	-28	7	16*	-33	0	-6
CC(C)CN1C(=O)[C@]2(CC(=O)N(C)C2c2ccccc2)c2cc(-n3cc(C4=CCCCC4)nn3)ccc21 (some centres not stated)	-1	nt	5	nt	15*	4	8	7
COc1ccc(C(=O)Nc2ccc3c(c2)OCCO3)c(OC)c1	5	-1	6	-5	4	-6	nt	nt
CC1CC(C)CN(S(=O)(=O)c2ccc3c(c2)oc(=O)n3CC(=O)N(C)Cc2ccccc2)C1 (configuration not stated)	3	0	-7	-7	15*	8	1	-4
CN1CCN(c2ccc(NC(=O)c3ccc(-c4ccc(Br)cc4)o3)cc2)CC1	3	14	12	5	-5	17	nt	nt
Cc1ccccc1NS(=O)(=O)c1ccc(OCCNS(C)(=O)=O)cc1	1	-2	-10	6	17*	6	-8	-13
O=C1/C(=C\c2cc([N+](=O)[O-])ccc2O)SC(=S)N1Cc1ccc(Cl)cc1	-12	-85	-98	-37	17*	-127	-24	-1
COc1ccc(N2CCCN(CC(=O)Nc3ccc(Cl)cc3)CC2)cc1	9	nt	12	nt	-8	-1	nt	nt
COc1ccc(C(=O)NCc2ccc3c(c2)cc(C)n3C)cc1	-2	6	-3	16	19*	14	6	-1
O=Cc1cc(N=Nc2ccc(S(=O)(=O)O)cc2)ccc1O	2	7	-35	5	3	17	nt	nt
Oc1ccc(N2CCN(C(=S)NCCc3ccccc3)CC2)cc1	-6	12	7	-9	16*	27	8	12
CC1CCN(C2=C(NS(=O)(=O)c3ccc(Cl)cc3)C(=O)c3ccccc3C2=O)CC1	-4	10	8	10	2	17	nt	nt
N#CC(C#N)=c1ccc2c(c1)NC1(CCCCC1)N=2	4	18	-10	-33	42*	-4	11	34*
CN(C)S(=O)(=O)N1C(=O)c2ccccc2C1=O	-5	4	-4	-4	-1	-5	nt	nt
Nn1c(SCC(=O)Nc2nccs2)nnc1-c1cc(-c2ccc(F)cc2)n[nH]1	-2	nt	3	nt	-3	4	nt	nt
Cc1cccc(-c2cc(N3CCCN(C)CC3)n3nccc3n2)c1	3	nt	1	4	16*	-4	0	8
O=C(NCCc1ccccc1)C1COc2ccccc2O1 (configuration not stated)	-3	-6	-13	-6	2	-4	nt	nt
O=[N+]([O-])c1cccc(S(=O)(=O)N2CCN(S(=O)(=O)N3CCOCC3)CC2)c1	3	2	-2	-2	3	5	nt	nt
